Compound activity: PubChem BioAssay, The Scripps Research Institute Molecular Screening Center
mABHD4 FP: ABHD4 inhibitors, primary screen, biochemical, fluorescence polarization, mouse; inhibition, % at 8.92 µM; 370,000 compounds, 0.54% hits; (Lyso)-N-acylphosphatidylethanolamine lipase (Mus musculus), Q8VD66; purified mABHD4, FP-Rh probe fluorescence polarization;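 active means inhibition exceeding the mean over every tested compound plus 3 SD, cut at about 30% in these data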;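 further: 0% = plate median of compound wells and 100% = S159A mutant with DMSO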
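system = mouse ABHD4 enzyme, wild type | medium = HEPES pH 7.0, NaCl, Pluronic buffer | also added = FP-Rh probe | incubation = Enzyme–compound pre-incubation 45 min, then probe 60 min, both 25 °C | technique = fluorescence polarization, excitation 525 nm, emission 598 nm, BODIPY TMR filters | controls = S159A mutant high control, sample median low control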
PRMT1 FP inh: PRMT1 methyltransferase inhibitors, primary screen, biochemical, fluorescence polarization | Protein arginine N-methyltransferase 1 (Homo sapiens), Q99873 | recombinant PRMT1, activity-based probe fluorescence polarization | inhibition, % at 2.79 µM | 370,000 compounds, 1.3% hits | AID 652257, 2013;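 active means inhibition above about 21% made by adding two undisclosed values, limit read from the data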
SIAE primary: human SIAE inhibitors, primary screen, biochemical, fluorescence polarization, FP-Rh probe, 1536-well HTS | inhibition, % at 9.66 µM | Sialate O-acetylesterase (Homo sapiens), Q9HAT2 | 370,000 compounds, 0.69% hits | SIAE FP-Rh probe binding | AID 1053197, 2014;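 active means inhibition above a cutoff: mean of compounds within the control limits plus 3 SD of those, cut at about 17% in these data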;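 further: 0% = plate median of compound wells and 100% = probe without SIAE protein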
HTRA1 inhibitor: HTRA1 serine protease inhibitors, primary screen, biochemical, fluorescence polarization, HTS; Q92743; recombinant HTRA1, FP-rhodamine activity-based probe; inhibition, % at 5.96 µM; 340,000 compounds, 0.5% hits; in the data active means inhibition above about 36%;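 further: 0% = enzyme with DMSO and 100% = wells lacking enzyme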
Target sequence (Q92743 whole entry, looked up): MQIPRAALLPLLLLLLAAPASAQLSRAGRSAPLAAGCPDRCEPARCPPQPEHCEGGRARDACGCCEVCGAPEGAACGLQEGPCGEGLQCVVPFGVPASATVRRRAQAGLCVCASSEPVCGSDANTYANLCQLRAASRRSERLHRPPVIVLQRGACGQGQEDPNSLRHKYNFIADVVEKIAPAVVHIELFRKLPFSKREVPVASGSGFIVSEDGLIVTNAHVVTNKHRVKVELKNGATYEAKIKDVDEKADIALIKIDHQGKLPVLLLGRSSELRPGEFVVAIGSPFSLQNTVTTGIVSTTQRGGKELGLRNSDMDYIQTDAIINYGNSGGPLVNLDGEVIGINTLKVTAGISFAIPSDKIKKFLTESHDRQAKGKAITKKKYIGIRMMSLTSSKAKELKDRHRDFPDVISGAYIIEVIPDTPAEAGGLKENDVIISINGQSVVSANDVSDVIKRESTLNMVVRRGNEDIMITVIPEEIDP
TCR-CD3 inh: inhibitors of human TCR-CD3 interaction, primary screen, biochemical, fluorescence, TAMRA-labeled TCR probe; inhibition, % at 9.4 µM; 360,000 compounds, 0.37% hits; AID 651800, 2012; in the data active means inhibition above about 19%;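 further: recombinant mutant TCR 2C K166C tagged with TAMRA read by polarization; 0% = receptor in buffer alone and 100% = receptor with positive control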
PRMT1 inh conf: PRMT1 methyltransferase inhibitors, confirmation, biochemical, fluorescence polarization, triplicate. inhibition, % at 2.79 µM. AID 687036, 2013. 3,300 compounds, 42% hits. recombinant His-PRMT1, activity-based probe fluorescence polarization. shares compounds with PRMT1 FP inh;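 active means mean inhibition across replicates above the hit cutoff derived for the earlier primary screen, cut at about 22% in these data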
Numbers without * were called inactive; . = no result given. In the library only some 2.7% were active in any assay of this set; here they are far more common.

SMILES	mABHD4 FP	PRMT1 FP inh	SIAE primary	HTRA1 inhibitor	TCR-CD3 inh	PRMT1 inh conf
COC(=O)c1ccc(C)c(NC(=O)CSc2sc3c(O)cc(=O)[nH]c3c2C#N)c1	-1	49*	-3	-15	12	10
CC(=O)Nc1ccc2c(c1)Cc1cc(N3C(=O)C=CC3=O)ccc1-2	-8	91*	-14	-31	-1	95*
COC(=O)c1ccc(C)c(NC(=O)CCSc2ccc(C)cc2)c1	-21	-4	-1	-8	-1	.
CCOc1ccc(N=c2scc(-c3ccc(OC)cc3)n2CCO)cc1	3	26*	3	2	-7	-1
NC(=O)c1cc2cc(Cl)ccc2o/c1=N/NC(=O)c1cccs1	1	2	3	2	11	.
CC(=O)NS(=O)(=O)c1ccc(NC(=O)c2ccc(Cl)cc2[N+](=O)[O-])cc1	-5	-1	-10	-3	-9	.
Cn1c(=O)oc2cc(S(=O)(=O)N3CCN(C(=O)C4CCCO4)CC3)ccc21 (centres undefined)	3	-7	1	.	.	.
CCOC(=O)C1=C(COC(=O)c2ccc([N+](=O)[O-])o2)NC(=O)NC1C (centres undefined)	-1	0	-14	2	3	.
COc1cc(/C=C/C(=O)O)cc(S(=O)(=O)Nc2ccc3c(c2)OCO3)c1OC	0	-2	5	6	0	.
Cc1ccc(C)c(NC(=O)CSc2sc3c(O)cc(=O)[nH]c3c2C#N)c1	4	55*	0	-2	8	7
COc1ccc(S[C@]2(C(=O)N(C)C)CC(=O)N(C(=O)c3ccccc3)[C@@H]2c2ccc(OC)cc2)cc1	-7	84*	1	.	.	72*
Clc1ccc(-c2ccc(-c3nn4c(-c5ccco5)nnc4s3)o2)cc1	-2	6	-6	-16	12	.
OC[C@@H]1CN(Cc2ccc(-c3ccccc3)cc2)C[C@H](n2cnc3c(NCc4ccncc4)ncnc32)O1	-11	0	-4	.	0	.
Cc1cc(NC(=O)CSCC(=O)OCC(=O)c2cccc(Br)c2)no1	-15	27*	-11	-49	3	2
C[C@]12CC[C@@H]3c4ccc(O)cc4CC[C@H]3[C@@H]1CC[C@@H]2O	-17	4	0	-4	-8	.
C[C@@H]1CN([C@@H](C)CO)C(=O)c2cc(Br)cnc2O[C@H]1CN(C)C(=O)CN1CCOCC1	5	-1	7	7	2	.
COc1ccc(S[C@]2(C(=O)N3CCOCC3)CC(=O)N(c3ccccc3)[C@@H]2c2ccc(OC)cc2)cc1	5	6	1	.	.	.
CCc1c(O)nc(SCC(=O)Nc2ccccc2C)n(-c2ccc(C)cc2)c1=O	5	30*	7	-7	1	13
CCc1c(C(C)S(=O)(=O)c2ccc(C)cc2)[nH]c(=O)n1-c1ccc(C)cc1 (centres undefined)	10	34*	-2	-1	1	14
Cc1cccc(C)c1NC(=O)CNC(=O)c1c(C)nn(-c2ccccc2)c1Cl	-2	1	1	1	-4	.
CCCOc1ccc(/C=c2\sc3nc(-c4ccco4)nn3c2=O)cc1OCC	4	16	-7	3	0	.
CC1=CC(C)(C)NC(=S)N1c1cccc2cc(S(=O)(=O)O)ccc12	24	39*	-1	-3	7	45*
O=C(CCc1ccccc1)OCCOC(=O)CCc1ccccc1	-4	-3	-4	-5	-2	.
CC1=NN(c2ccc(C(=O)O)cc2)C(=O)/C1=C/c1ccc(-c2ccccc2F)o1	.	.	.	0	.	.
S=c1[nH]c2cc(Cl)ccc2s1	-7	47*	-6	-10	-4	7
